This note sets out measurements from ChEMBL document CHEMBL3120111, “Bilirubin and related tetrapyrroles inhibit food-borne mutagenesis: a mechanism for antigenotoxic action against a model epoxide” (J Nat Prod, 2013).

Usually inhibition stands for the change of the read-out against control, counted positive when it falls.

Calls of active or inactive are those of the source. No cut-off for these calls is given here.

Data set [1] concerns Salmonella typhimurium. Description: Antimutagenic activity against PhIP-induced Salmonella typhimurium TA98 mutagenesis preincubated at 0.5 umol/plate for 25 mins by Ames test in presence of S9 liver homogenate relative to control. The data set is classed as functional, organism-based. Conditions: Salmonella enterica subsp. enterica serovar Typhimurium, Liver S9 fraction. The method in brief:
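IP0.5 is the percent inhibition of PhIP-positive-control revertants (0.1×10^-7 mol/plate PhIP, TA98, with S9) at 0.5 µmol/plate tetrapyrrole. It was derived from dose-response data in the 25 min preincubation plate assay, with 48 h incubation at 37 °C. Three positive-control plates and six solvent-control plates per test.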
(The Ames test detects mutagens through reverse mutation in bacteria.)

The test system of data set [2] is Salmonella typhimurium. Description: Mutagenic activity in Salmonella typhimurium TA98 mutagenesis preincubated at 0.5 umol/plate for 25 mins by Ames test in presence of S9 liver homogenate relative to aflatoxin B1. The data set is classed as toxicity, organism-based, Liver S9 fraction. As to conditions: salmonella enterica subsp. enterica serovar typhimurium.
The subject of data set [3] is Salmonella typhimurium. In words: Antimutagenic activity against PhIP-induced Salmonella typhimurium TA98 mutagenesis assessed as reduction in His+ revertants after 48 hrs by microscopy in presence of S9 liver homogenate. The data set is classed as functional, organism-based. As to conditions: Salmonella enterica subsp. enterica serovar Typhimurium, Liver S9 fraction. The gist of the method: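 Ames preincubation in TA98 with rat liver S9 mix (Aroclor 1254-induced, with NADP and glucose-6-phosphate). PhIP was 0.1×10^-7 mol/plate in DMSO; tetrapyrroles were in DMSO at 0.01–2 µmol/plate (bilirubin 0.01–0.75). Preincubation 25 min at 37 °C with shaking, then top agar on minimal glucose plates for 48 h at 37 °C. His+ revertants counted manually after microscopic lawn check. Triplicate plates, repeated independently.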

Data set [4] relates to Salmonella typhimurium. In words: Antimutagenic activity against PhIP-induced Salmonella typhimurium TA98 mutagenesis preincubated at 0.01 to 10 umol/plate for 25 mins by Ames test in presence of S9 liver homogenate relative to control. As to conditions: Salmonella enterica subsp. enterica serovar Typhimurium, Liver S9 fraction. It counts as functional, organism-based.

Turning to `C=CC1=C(C)/C(=C/c2[nH]c(Cc3[nH]c(/C=C4\NC(=O)C(C)=C4C=C)c(C)c3CCC(=O)NCCS(=O)(=O)O)c(CCC(=O)NCCS(=O)(=O)O)c2C)NC1=O` [BILIRUBIN DITAURATE], the inhibition in the data set with Salmonella typhimurium [1] came out at 64%. The Activity in the data set with Salmonella typhimurium [2] amounted to 268%.

In the case of `C=CC1=C(C)/C(=C\c2[nH]c(Cc3[nH]c(/C=C4/NC(=O)C(C)=C4C=C)c(C)c3CCC(=O)OC)c(CCC(=O)OC)c2C)NC1=O`, in the data set on Salmonella typhimurium [1], the inhibition turned out to be 68%.

On to `C=CC1=C(C)/C(=C/C2=NC(=C\c3[nH]c(/C=C4\NC(=O)C(C)=C4C=C)c(C)c3CCC(=O)O)/C(CCC(=O)O)=C2C)NC1=O` [BILIVERDIN], for which the result in the data set on Salmonella typhimurium [3] and with Salmonella typhimurium [4] was Active. The inhibition in the data set on Salmonella typhimurium [1] came to 78%. Besides, the Activity with Salmonella typhimurium [2] is recorded as 363%.

Take `C=CC1=C(C)/C(=C/c2[nH]c(Cc3[nH]c(/C=C4\NC(=O)C(C)=C4C=C)c(C)c3CCC(=O)O)c(CCC(=O)O)c2C)NC1=O` [BILIRUBIN]: the inhibition with Salmonella typhimurium [1] was found to be 82%. Also, the Activity in the data set with Salmonella typhimurium [2] amounted to 352%.

Turning to `CCC1=C(C)[C@H](CC2=N/C(=C\c3[nH]c(C[C@@H]4N=C(O)C(C)=C4CC)c(C)c3CCC(=O)O)C(CCC(=O)O)=C2C)N=C1O`, the result with Salmonella typhimurium [4] was Active. In addition, the inhibition in the data set on Salmonella typhimurium [1] stood at 48%.

Take `C=CC1=C(C)c2cc3[nH]c(cc4nc(cc5[nH]c(cc1n2)c(C)c5CCC(=O)O)C(CCC(=O)O)=C4C)c(C)c3C=C`: in the data set on Salmonella typhimurium [1], the inhibition worked out at 97%.

As for `CC[C@H]1[C@H](Cc2[nH]c(/C=C3\N=C(C[C@@H]4NC(=O)[C@H](CC)[C@H]4C)C(C)=C3CCC(=O)O)c(CCC(=O)O)c2C)NC(=O)[C@@H]1C`, the outcome in the data set with Salmonella typhimurium [4] was Active. Also, the inhibition with Salmonella typhimurium [1] was determined as 57%.

Regarding `C=CC1=C(C)/C(=C/C2=NC(=C\c3[nH]c(/C=C4/NC(=O)C(C)=C4C=C)c(C)c3CCC(=O)OC)/C(CCC(=O)OC)=C2C)NC1=O`, the result in the data set with Salmonella typhimurium [3] and in the data set with Salmonella typhimurium [4] was Active. Moreover, the inhibition in the data set with Salmonella typhimurium [1] is 55%.
